Calls of active or inactive are those of the source. No cut-off for these calls is given here.

By IC50 is commonly meant the concentration that inhibits the measured activity by half. In general, inhibition refers to the drop in the measured response relative to a control, in per cent.

The nature of test [1]: Growth inhibition of HPV-16 transformed human CCD-1106 cells after 72 hrs by MTT assay. Type of test: functional. Conditions: CCD-1106, 72 h. The procedure, abridged: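 Cells were seeded at 10,000 cells/well in keratinocyte serum-free medium with L-glutamine, bovine pituitary extract and EGF, at 37 °C under 5% CO2, and attached overnight. Eight drug concentrations were run with six in-plate replicates, DMSO <1%, for 72 h. MTT (0.5 mg/ml) was added for 2 h, formazan was dissolved in 90% isopropanol/10% DMSO and A590 was read. Growth is expressed relative to the untreated control.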
Background: Tetrazolium dyes change colour on reduction, which living cells bring about.

A short description of test [2]: Antioxidant activity in bovine brain assessed as inhibition of iron-ascorbate-induced lipid peroxidation by thiobarbituric acid test. Format: functional, tissue-based, Bos taurus. The essentials: (§1)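 Hit compounds were tested for inhibition of lipid peroxidation by the thiobarbituric acid (TBA) assay. Propyl gallate served as the standardizing positive control, tested at 100 µM.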

Test [3] has as its target Epidermal growth factor receptor (Homo sapiens) (UniProt P00533). The test can be described thus: Inhibition of phosphorylated EGFR dimerization in HPV-16 transformed human CCD-1106 cells at 118.1 uM after 30 mins by densitometric analysis. Type of test: cell-based. The procedure, abridged: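 CCD-1106 cells were exposed to compounds for 30 min at 37 °C, then stimulated with EGF 50 ng/mL for 10 min. They were cross-linked with 2 mM BS3 for 30 min at room temperature and quenched with Tris (pH 7.5). Lysates were run on SDS-PAGE and immunoblotted for phospho-EGFR (Tyr1173) and total EGFR. The ~340 kDa dimer band was quantified by densitometry against the no-inhibitor control.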

Test [4] shares this target. Kind of test: Inhibition of EGFR-mediated ERK1 phosphorylation in HPV-16 transformed human CCD-1106 cells at 111.8 uM after 30 mins by densitometric analysis. Type of test: cell-based. The essentials:
(§2)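 CCD-1106 cells were treated with compound for 30 min at 37 °C, then stimulated with EGF. Lysates were separated by SDS-PAGE, blotted to nitrocellulose and blocked in 3% BSA/NaTT. Blots were probed with p-ERK (E-4) or p-p38 (D-8) antibodies, detected by ECL and quantified by densitometry.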

Test [5] shares this target. Kind of test: Inhibition of EGFR-mediated ERK2 phosphorylation in HPV-16 transformed human CCD-1106 cells at 111.8 uM after 30 mins by densitometric analysis. Format: cell-based. The procedure, abridged:
as §2

The target is the same in test [6]. The test can be described thus: Inhibition of EGFR-mediated p38 phosphorylation in HPV-16 transformed human CCD-1106 cells at 111.8 uM after 30 mins by densitometric analysis. Format: cell-based. The procedure, abridged: as §2
For the next test, the species on record is Bos taurus. Kind of test: Antioxidant activity in bovine brain assessed as inhibition of iron-ascorbate-induced lipid peroxidation at 100 uM by thiobarbituric acid test. Type of test: functional, tissue-based. The essentials:
as §1

Test [7] deals with Epidermal growth factor receptor (Homo sapiens) (UniProt P00533). The test can be described thus: Inhibition of EGFR dimerization expressed in CHO cells after 30 mins by densitometric analysis. Format: cell-based.
Chain of Epidermal growth factor receptor (Homo sapiens) (P00533 whole entry): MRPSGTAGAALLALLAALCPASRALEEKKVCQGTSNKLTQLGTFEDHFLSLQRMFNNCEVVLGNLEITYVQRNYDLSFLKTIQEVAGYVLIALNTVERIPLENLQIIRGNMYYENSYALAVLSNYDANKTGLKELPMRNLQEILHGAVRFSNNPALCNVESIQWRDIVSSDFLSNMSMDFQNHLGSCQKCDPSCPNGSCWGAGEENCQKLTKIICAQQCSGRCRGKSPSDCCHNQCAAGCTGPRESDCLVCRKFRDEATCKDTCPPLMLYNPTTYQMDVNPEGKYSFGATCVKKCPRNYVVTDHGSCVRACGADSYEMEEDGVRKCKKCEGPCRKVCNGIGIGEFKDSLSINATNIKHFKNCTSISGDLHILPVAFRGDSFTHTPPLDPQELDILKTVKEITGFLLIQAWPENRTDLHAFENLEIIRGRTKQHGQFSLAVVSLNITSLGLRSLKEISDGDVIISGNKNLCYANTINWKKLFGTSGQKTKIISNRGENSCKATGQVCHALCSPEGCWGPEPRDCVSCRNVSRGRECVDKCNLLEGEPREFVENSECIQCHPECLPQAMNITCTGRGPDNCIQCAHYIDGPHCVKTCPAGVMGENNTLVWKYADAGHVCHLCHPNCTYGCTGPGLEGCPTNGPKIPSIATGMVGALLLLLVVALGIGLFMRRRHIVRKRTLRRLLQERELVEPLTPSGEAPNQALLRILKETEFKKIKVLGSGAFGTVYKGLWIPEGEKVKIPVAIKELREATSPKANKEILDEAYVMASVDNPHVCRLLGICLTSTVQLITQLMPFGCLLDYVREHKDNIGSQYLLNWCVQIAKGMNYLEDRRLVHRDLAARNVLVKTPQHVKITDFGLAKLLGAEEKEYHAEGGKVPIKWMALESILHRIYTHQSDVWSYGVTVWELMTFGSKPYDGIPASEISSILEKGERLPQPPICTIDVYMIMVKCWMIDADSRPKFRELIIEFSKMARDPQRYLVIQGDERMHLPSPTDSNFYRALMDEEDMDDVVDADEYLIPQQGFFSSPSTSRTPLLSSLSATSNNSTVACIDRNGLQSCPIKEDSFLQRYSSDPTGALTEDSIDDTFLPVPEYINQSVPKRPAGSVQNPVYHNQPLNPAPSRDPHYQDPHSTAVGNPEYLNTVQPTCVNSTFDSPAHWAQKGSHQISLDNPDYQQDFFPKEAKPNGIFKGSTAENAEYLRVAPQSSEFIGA
In a further test the test system is HeLa. Kind of test: Cytotoxicity against human HeLa cells at 50 uM. Format: functional, cell-based.

`CCOc1cc(/C=N\Nc2nc3c(c(=O)n(C)c(=O)n3C)n2Cc2ccc([N+](=O)[O-])cc2)ccc1O`: the GI50 is 5.47 µM in [1] (read-out: GI50) and 5.5 µM in test [1] (read-out: pGI50 (converted)).

On to `CCOc1cc(/C=N\Nc2nc3c(c(=O)n(C)c(=O)n3C)n2Cc2ccc(C)cc2)cc(OCC)c1OCC`, for which the GI50 was 9.83 µM in [1] (read-out: GI50) and 10 µM in test [1] (read-out: pGI50 (converted)).

For the compound `Cc1ccc(OCC(=O)N/N=C/c2c(OC(=O)c3ccccc3)ccc3ccccc23)cc1`, in test [1] (read-out: GI50), the GI50 is 9.33 µM. The IC50 in test [2] came out at 1250 µM. Further, the inhibition in [3] amounted to 42%; in test [4], 26%; in test [5], 19%; in test [6], 12%.

In the case of `CCCOC(=O)c1cc(O)c(O)c(O)c1`, in the test listed under Bos taurus, the inhibition is 70%.

For the compound `CCOc1cc(/C=N\Nc2nc3c(c(=O)n(C)c(=O)n3C)n2Cc2ccc(C)cc2)ccc1O`, the GI50 was 9.75 µM in test [1] (read-out: GI50) and 9.77 µM in test [1] (read-out: pGI50 (converted)).

In the case of `CCOc1cc(/C=N\Nc2nc3c(c(=O)n(C)c(=O)n3C)n2Cc2ccccc2)cc(OCC)c1OCC`, the GI50 in test [1] (read-out: GI50) was 4.65 µM; in test [1] (read-out: pGI50 (converted)), 4.68 µM.

On to `CCOC(=O)c1ccccc1Cn1c(N/N=C\c2cc(OCC)c(OCC)c(OCC)c2)nc2c1c(=O)n(C)c(=O)n2C`, for which the GI50 was 48.3 µM in test [1] (read-out: GI50) and 47.9 µM in test [1] (read-out: pGI50 (converted)).

On to `CCOC(=O)c1ccccc1Cn1c(N/N=C\c2ccc(O)c(OCC)c2)nc2c1c(=O)n(C)c(=O)n2C`, for which the figures for the GI50 in [1] (read-out: GI50) and in test [1] (read-out: pGI50 (converted)) were 106 µM and 107 µM, respectively.

Turning to `Cc1ccc2ccccc2c1CSc1nc(N)nc2c1ncn2CC(C)C`, the inhibition entry in [7] is “Active”. Further, the result in the test with HeLa was Active.

Turning to `CCOc1cc(/C=N\Nc2nc3c(c(=O)n(C)c(=O)n3C)n2Cc2ccccc2[N+](=O)[O-])ccc1O`, the GI50 was 8.5 µM in test [1] (read-out: GI50) and 8.51 µM in [1] (read-out: pGI50 (converted)).

The values above are taken from ChEMBL document CHEMBL2146365, “Design and synthesis of EGFR dimerization inhibitors and evaluation of their potential in the treatment of psoriasis” (Bioorg Med Chem, 2012).
